Source: ChEMBL document CHEMBL1145556, “Development of potent and selective phosphinic peptide inhibitors of angiotensin-converting enzyme 2” (J Med Chem, 2008)

Legend:
[1] = molecular target: Angiotensin-converting enzyme 2 (Homo sapiens, UniProt Q9BYF1); assay: Inhibition of ACE2
In short: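 Recombinant ACE2 (0.3 nM final) preincubated with inhibitor for 45 min, then Mca-APK(Dnp) substrate (35 µM final) added. Run at 25 °C in 50 mM Hepes pH 6.8, 1 M NaCl, 10 µM ZnCl2. Fluorescence rise followed continuously (ex 320, em 405 nm) at under 10% substrate use. Triplicates at five inhibitor concentrations giving 20–80% inhibition; Ki by the Horovitz–Levitzki method.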

[2] = Inhibition of ACE
In short: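 Somatic ACE (0.5 nM) with Mca-Ala-Ser-Asp-Lys-Dpa-OH substrate (15 µM). Otherwise as for ACE2: 45 min enzyme–inhibitor preincubation, 25 °C, 50 mM Hepes pH 6.8, 1 M NaCl, 10 µM ZnCl2. Continuous fluorescence read-out (ex 320, em 405 nm) of initial rates. Triplicates at five concentrations spanning 20–80% inhibition; Ki by the Horovitz–Levitzki method.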

Carboxypeptidase A1 = molecular target: T1, Carboxypeptidase A1 (Bos taurus, UniProt P00730); assay: Inhibition of bovine carboxypeptidase A
T1 sequence (P00730 whole entry): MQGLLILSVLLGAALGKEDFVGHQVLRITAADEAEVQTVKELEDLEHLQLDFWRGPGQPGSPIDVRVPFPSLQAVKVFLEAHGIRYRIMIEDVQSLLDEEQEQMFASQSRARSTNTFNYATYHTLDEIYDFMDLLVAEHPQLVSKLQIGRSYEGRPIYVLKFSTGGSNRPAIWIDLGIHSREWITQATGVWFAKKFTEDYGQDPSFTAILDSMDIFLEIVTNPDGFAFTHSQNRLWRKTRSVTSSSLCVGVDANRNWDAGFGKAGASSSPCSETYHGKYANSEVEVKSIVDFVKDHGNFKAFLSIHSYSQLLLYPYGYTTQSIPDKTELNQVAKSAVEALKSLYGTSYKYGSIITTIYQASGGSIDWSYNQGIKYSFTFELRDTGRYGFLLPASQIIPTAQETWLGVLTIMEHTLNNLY
In short: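 Bovine pancreatic carboxypeptidase A (0.5 nM) mixed with inhibitor in 50 mM Tris-HCl, 1 M NaCl, pH 7.5. Reaction started by adding furylacryloyl-Phe-Phe (50 µM).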

Sequence of Angiotensin-converting enzyme 2 (Q9BYF1 whole entry): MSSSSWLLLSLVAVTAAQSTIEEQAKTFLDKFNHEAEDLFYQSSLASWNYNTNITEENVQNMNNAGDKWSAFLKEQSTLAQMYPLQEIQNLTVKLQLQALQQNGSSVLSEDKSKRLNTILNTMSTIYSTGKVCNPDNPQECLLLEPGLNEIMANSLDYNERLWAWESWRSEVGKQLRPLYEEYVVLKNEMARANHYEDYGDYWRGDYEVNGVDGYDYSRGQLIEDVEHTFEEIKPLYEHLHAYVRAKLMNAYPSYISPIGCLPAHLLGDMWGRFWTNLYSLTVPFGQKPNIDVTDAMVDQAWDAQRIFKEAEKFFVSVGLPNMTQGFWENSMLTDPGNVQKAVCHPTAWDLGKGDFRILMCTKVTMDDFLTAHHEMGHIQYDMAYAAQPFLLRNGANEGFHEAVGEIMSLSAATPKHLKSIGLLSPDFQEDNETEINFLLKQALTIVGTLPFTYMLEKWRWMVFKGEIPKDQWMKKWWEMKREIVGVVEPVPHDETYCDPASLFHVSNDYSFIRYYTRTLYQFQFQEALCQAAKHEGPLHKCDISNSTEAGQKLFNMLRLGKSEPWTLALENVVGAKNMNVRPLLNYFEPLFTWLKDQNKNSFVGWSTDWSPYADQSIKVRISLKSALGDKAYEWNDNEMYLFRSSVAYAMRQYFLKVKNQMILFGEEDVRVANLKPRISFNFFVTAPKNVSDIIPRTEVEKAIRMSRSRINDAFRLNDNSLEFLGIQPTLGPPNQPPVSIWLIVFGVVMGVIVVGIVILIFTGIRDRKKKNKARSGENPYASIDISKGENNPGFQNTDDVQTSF

SMILES | Ki [1] [nM] | Ki [2] [nM] | Ki (Carboxypeptidase A1) [nM]
O=C(N[C@H](Cc1ccccc1)P(=O)(O)C[C@@H](Cc1ccccc1)C(=O)O)OCc1ccccc1 | > 10000 | – | –
C[C@@H](NC(=O)OCc1ccccc1)P(=O)(O)C[C@@H](Cc1ccccc1)C(=O)O | > 10000 | – | –
CC(=O)N[C@@H](Cc1ccccc1)C(=O)N1CCC[C@@H]1P(=O)(O)C[C@@H](Cc1ccccc1)C(=O)O | 5.2 | – | –
O=C(O)[C@H](Cc1ccccc1)CP(=O)(O)[C@H]1CCCN1C(=O)OCc1ccccc1 | 300 | – | –
O=C(O)[C@H](Cc1ccccc1)CP(=O)(O)[C@H]1CCCN1 | > 10000 | – | –
CC(=O)N[C@@H](CC(C)C)C(=O)N1CCC[C@@H]1P(=O)(O)CC(Cc1cc(-c2ccccc2)no1)C(=O)O (stereo partly specified) | 1.25 | > 10000 | 35
CC(=O)N[C@@H](CCC(=O)O)C(=O)N1CCC[C@@H]1P(=O)(O)C[C@@H](Cc1ccccc1)C(=O)O | 7 | – | –
CC(C)C[C@@H](NC(=O)OCc1ccccc1)P(=O)(O)C[C@@H](Cc1ccccc1)C(=O)O | 8000 | – | –
CC(C)C[C@@H](N)P(=O)(O)C[C@@H](Cc1ccccc1)C(=O)O | > 10000 | – | –
C[C@@H](N)P(=O)(O)C[C@@H](Cc1ccccc1)C(=O)O | > 10000 | – | –
CC(=O)N[C@@H](Cc1c[nH]cn1)C(=O)N[C@H](CC(C)C)P(=O)(O)CC(Cc1cc(-c2ccccc2)no1)C(=O)O (stereo partly specified) | 220 | – | > 10000
CC(=O)N[C@@H](Cc1c[nH]cn1)C(=O)N[C@H](CC(C)C)P(=O)(O)C[C@@H](Cc1ccccc1)C(=O)O | 800 | – | 175
CC(=O)N[C@@H](CC(C)C)C(=O)N[C@H](Cc1ccccc1)P(=O)(O)C[C@@H](Cc1ccccc1)C(=O)O | 920 | – | 0.3
CC(=O)N[C@@H](Cc1c[nH]cn1)C(=O)N1CCC[C@@H]1P(=O)(O)CC(Cc1cc(-c2ccccc2)no1)C(=O)O (stereo partly specified) | 0.4 | > 10000 | 1050
C[C@H](CP(=O)(O)[C@H]1CCCN1C(=O)OCc1ccccc1)C(=O)O | 3000 | – | –
CC(=O)N[C@@H](C)C(=O)N1CCC[C@@H]1P(=O)(O)C[C@@H](Cc1ccccc1)C(=O)O | 7.5 | – | –
CC(=O)N[C@@H](Cc1ccc(O)cc1)C(=O)N1CCC[C@@H]1P(=O)(O)C[C@@H](Cc1ccccc1)C(=O)O | 5.2 | – | –
CC(=O)N[C@H](C(=O)N1CCC[C@@H]1P(=O)(O)C[C@@H](Cc1ccccc1)C(=O)O)C(C)C | 6.6 | – | –
CC(C)C[C@H](CP(=O)(O)[C@H]1CCCN1C(=O)OCc1ccccc1)C(=O)O | 300 | – | –
CC(=O)N[C@@H](CCCCN)C(=O)N1CCC[C@@H]1P(=O)(O)C[C@@H](Cc1ccccc1)C(=O)O | 6.5 | – | –
N[C@H](Cc1ccccc1)P(=O)(O)C[C@@H](Cc1ccccc1)C(=O)O | > 10000 | – | –
CC(=O)N[C@@H](CC(C)C)C(=O)N1CCC[C@@H]1P(=O)(O)C[C@@H](Cc1ccccc1)C(=O)O (stereo in doubt) | 0.13 | > 10000 | 0.5
CC(=O)N[C@@H](Cc1c[nH]cn1)C(=O)N1CCC[C@@H]1P(=O)(O)C[C@@H](Cc1ccccc1)C(=O)O (stereo in doubt) | 0.7 | > 10000 | 60
CC(=O)N[C@@H](CC(C)C)C(=O)N1CCC[C@@H]1P(=O)(O)C[C@@H](Cc1ccccc1)C(=O)O (stereo in doubt; 28) | 0.35 | – | –
CC(=O)N[C@@H](Cc1c[nH]cn1)C(=O)N1CCC[C@@H]1P(=O)(O)C[C@@H](Cc1ccccc1)C(=O)O (stereo in doubt; 34) | 2.1 | – | –
